{
  "source": "ChEMBL document CHEMBL4049434",
  "about": "“Radiolabeled Dibenzodiazepinone-Type Antagonists Give Evidence of Dualsteric Binding at the M2 Muscarinic Acetylcholine Receptor” (J Med Chem, 2017)",
  "key": {"[1]": {"target": "T1, Muscarinic acetylcholine receptor M2 (Homo sapiens, UniProt P08172)", "T1 sequence (P08172 whole entry)": "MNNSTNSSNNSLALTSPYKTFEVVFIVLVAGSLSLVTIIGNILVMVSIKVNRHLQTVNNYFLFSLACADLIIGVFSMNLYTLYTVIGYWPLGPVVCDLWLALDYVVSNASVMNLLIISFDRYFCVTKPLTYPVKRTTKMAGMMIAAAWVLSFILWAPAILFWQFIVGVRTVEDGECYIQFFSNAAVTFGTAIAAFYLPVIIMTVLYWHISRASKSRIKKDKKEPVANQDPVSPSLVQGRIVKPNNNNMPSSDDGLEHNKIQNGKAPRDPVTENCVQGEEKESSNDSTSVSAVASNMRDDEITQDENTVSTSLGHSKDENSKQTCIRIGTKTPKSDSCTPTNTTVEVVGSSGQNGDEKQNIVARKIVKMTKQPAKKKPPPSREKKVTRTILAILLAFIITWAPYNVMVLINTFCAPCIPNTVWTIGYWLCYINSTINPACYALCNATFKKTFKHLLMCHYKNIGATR", "experiment": "Displacement of [3H]NMS from human muscarinic acetylcholine receptor M2 expressed in CHOK9 cells after 3 hrs by liquid scintillation counting assay", "type": "cell-based", "details": "read-out: Ki"}, "[2]": {"target": "T1, Muscarinic acetylcholine receptor M2", "experiment": "Binding affinity to human muscarinic acetylcholine receptor M2 expressed in CHOK9 cell homogenate after 2 hrs by liquid scintillation counting assay", "details": "read-out: Kd(app)", "how_it_was_run": "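CHO-hM2 cell homogenates (25–30 μg protein/well) in L15 medium with 1% BSA, 23 ± 1 °C, 2 h with tritiated dimeric radioligand. Competition used 0.5 nM radioligand; additional 0.4, 1, 2 and 4 nM in W84 experiments. […] Four-parameter logistic fits; at least three experiments in triplicate.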"}, "[3]": {"target": "T1, Muscarinic acetylcholine receptor M2", "experiment": "Binding affinity to human muscarinic acetylcholine receptor M2 expressed in live adherent CHOK9 cells after 2 hrs by liquid scintillation counting assay", "type": "cell-based", "how_it_was_run": "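Live adherent CHO-hM2 cells in L15 medium with 1% BSA, 23 ± 1 °C, 2 h incubation. Competition at 2 nM radioligand; additional 4, 8, 15 and 30 nM in W84 experiments. […] Saturation data fitted one-site; competition by four-parameter logistic fits; at least three experiments in triplicate.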"}, "[4]": {"target": "T1, Muscarinic acetylcholine receptor M2", "experiment": "Binding affinity to human muscarinic acetylcholine receptor M2 expressed in CHOK9 cell homogenate assessed as saturation binding after 2 hrs by liquid scintillation counting assay"}},
  "data": [
    {"smiles": "O=C(O)C(F)(F)F.O=C(O)C(F)(F)F.O=C(O)C(F)(F)F.O=C(O)C(F)(F)F.[3H]CC([3H])C(=O)NC1CN(CCCCC2CCN(CC(=O)N3c4ccccc4NC(=O)c4ccccc43)CC2)CCN(CCCCC2CCN(CC(=O)N3c4ccccc4NC(=O)c4ccccc43)CC2)C1", "note": "(centres undefined)", "values": [
      {"measurement": "Ki", "setting": "[1]", "value": 0.71, "unit": "nM"},
      {"measurement": "Kd", "setting": "[2]", "value": "3 to 4.6", "unit": "nM"},
      {"measurement": "Kd", "setting": "[3]", "value": 8.4, "unit": "nM"},
      {"measurement": "Kd", "setting": "[4]", "value": 4.6, "unit": "nM"}
    ]}
  ]
}
